Bioassay records as filed in PubChem.
SF-1 act – activates the human nuclear receptor SF-1 | CHO-K1 Gal4-SF-1 LBD luciferase reporter; % increase over DMSO SF-1-specific signal | activation, % at 10 µM | hit rate 1.9% among 65,000;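 active means activation above the mean activation of all tested compounds plus 3 SD, cut at about 50% in these data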
Target sequence (Q13285 whole entry, looked up, the tested form may be a part): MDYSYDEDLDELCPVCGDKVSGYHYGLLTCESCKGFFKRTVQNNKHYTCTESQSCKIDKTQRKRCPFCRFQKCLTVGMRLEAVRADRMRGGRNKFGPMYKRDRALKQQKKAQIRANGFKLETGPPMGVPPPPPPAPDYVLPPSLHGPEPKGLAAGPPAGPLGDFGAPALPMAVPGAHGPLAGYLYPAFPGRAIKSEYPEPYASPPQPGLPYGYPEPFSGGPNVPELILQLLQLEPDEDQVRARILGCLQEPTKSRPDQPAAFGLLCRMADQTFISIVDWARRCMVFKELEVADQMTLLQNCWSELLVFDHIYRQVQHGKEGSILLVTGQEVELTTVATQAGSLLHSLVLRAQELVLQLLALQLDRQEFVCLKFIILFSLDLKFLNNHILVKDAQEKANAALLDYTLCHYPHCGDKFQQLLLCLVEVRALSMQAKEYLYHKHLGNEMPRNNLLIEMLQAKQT
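Material: CHO-K1 cells with Gal4–hSF-1 LBD chimera plus Gal4-driven luciferase / Input: 4,000 CHO-K1 cells per well / Incubation: compound exposure 20 h at 37 °C / Signal: luminescence read 15 min after SteadyLite luciferase reagent, after room-temperature equilibration / Read-out: percent activation versus DMSO / Benchmarks: DMSO negative control and −SF1 background wells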
Pyk2 oligo antag – blocks oligomerization of human Pyk2 in cells | Q293 cells, Pyk2 FERM NanoBiT luminescence; hits give low values | z-score (the deposit names both 25 µM and 10 µM) | hit rate 0.83% among 99,000 | AID 1347419;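 active means Z-score of -3 or lower, scaled per plate to the spread of control and sample wells; inactive means z-score above -3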;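 further: negative z-score means lost luminescence so less FERM oligomerization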
ERa SRC1 inh – blocks coactivator binding to human estrogen receptor alpha. P03372. TR-FRET ER-alpha LBD / SRC-1 peptide, estradiol-bound. inhibition, % at 25.6 µM. hit rate 1.7% among 86,000. AID 629; in the data active means inhibition above about 50%;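 further: 0% = receptor plus peptide control and 100% = peptide only without receptor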
ERb coact inh – ER-beta (human) coactivator binding inhibition | Q92731 | TR-FRET ER-beta LBD / SRC1-Cy5 peptide binding; receptor agonist-loaded with 1 µM estradiol | inhibition, % at 25.6 µM | hit rate 1.3% among 86,000 | AID 633;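 active means compounds whose percent inhibition of the receptor-coactivator binding signal exceeds about 50% in the single-dose screen, limit read from the data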;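 further: 0% = receptor plus peptide wells without compound and 100% = peptide-only wells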
RORa activator – activators of human nuclear receptor RORA; hit rate 1.5% among 65,000; P35398; CHO-K1 Gal4-RORA LBD luciferase reporter, luminescence; percent increase over mock-subtracted basal signal; activation, % at 10 µM;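 active means activation above the mean of all tested compounds plus 3 SD, cut at about 49% in these data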;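 further: 0% = DMSO-treated RORA cells and 100% = added signal equal to DMSO minus mock-transfected cells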
ERa coact pot – enhances coactivator binding to human estrogen receptor alpha; P03372; TR-FRET ERalpha-LBD/SRC-Cy5 coactivator binding, 2 h; 100 = basal binding, no effect; coactivator binding (% of control), % at 25.6 µM; hit rate 1.3% among 86,000; in the data active means activity above about 200%;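 further: binding measured in presence of low estradiol as agonist stimulus; 0% = peptide alone without receptor and 100% = receptor with peptide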
Starred values were filed as active, the others as inactive; nt = no result given; [ ] = remark or other dose. Most compounds without a hit are left out; they make up all but 4.8% or so of the library.

SMILES | SF-1 act | Pyk2 oligo antag | ERa SRC1 inh | ERb coact inh | RORa activator | ERa coact pot
Cc1ccc(C(=O)NNC(=O)c2ccc(SCC3CCCO3)c([N+](=O)[O-])c2)cc1 (configuration not stated) | nt | 0.22 | 0 | 3 | nt | 100
CCSc1nnc(NC(=O)c2cccs2)s1 | 43 | -0.24 | -2 | -1 | 50* | 111
O=C(Nc1ccc(N2CCN(C(=O)c3ccccc3)CC2)c(Cl)c1)c1ccco1 | -8 | -1 | 15 | 18 | 24 | 81
CCOC(=O)c1c(Nc2nc(C)c(C(=O)NC)s2)sc(C)c1C | -6 | -0.09 | 69* | 19 | 4 | 97
O=C(NCC(=O)N(Cc1cccs1)C(C(=O)NC1CCCCC1)c1ccco1)c1ccco1 (configuration not stated) | nt | -1.2 | -4 | -8 | nt | 101
O=C(Nc1ccc2c(c1)OCCO2)c1cc2sccc2n1Cc1ccccc1 | nt | -3.8* | -9 | -16 | nt | 170
Cc1cccc(OCc2nnc(SCc3cc(=O)n4cc(Br)ccc4n3)o2)c1 | -6 | 0.57 | 0 | 17 | 4 | 203*
Cc1c(C(=O)NCc2ccoc2)oc2ccc3c(c12)C(=O)CC(C)(C)O3 | 73* | -0.47 | 3 | 5 | 71* | 92
C=CCn1c(=O)c2c(C)c(C)sc2n2c(Nc3ccccc3)nnc12 | 0 | -3* | 3 | 7 | -24 | 113
O=C1C2C3CCC(C3NCc3ccccc3)C2C(=O)N1Cc1ccccc1 (configuration not stated) | nt | 0.13 | nt | nt | nt | nt
Cc1ccc(/C=C(/C#N)c2nc(CCN3C(=O)c4ccccc4C3=O)cs2)cc1 | nt | -3.2* | nt | nt | nt | nt
CCOC(=O)c1nnn(CC(=O)N2N=C(c3ccc(Cl)cc3)CC2c2ccccc2)c1C(=O)OCC (configuration not stated) | nt | -0.79 | -9 | 29 | nt | 108
c1ccc(Cc2nnc(-c3ccccc3)o2)cc1 | 45 | -1.4 | -9 | -1 | 50* | 121
CCOC(=O)c1c(C)n(C)c2cc(Br)c(C)cc12 | nt | -0.56 | 6 | 23 | nt | 151
O=C(NC1(C(F)(F)F)C(=O)Nc2c1c(=O)[nH]c(=O)n2-c1ccccc1)c1ccncc1 (configuration not stated) | nt | 0.03 | -15 | -9 | nt | 111
Cc1n[nH]c(=O)nc1Nc1ccc(O)cc1 | nt | 0.81 | -3 | 16 | nt | 85
O=C(CSc1ncc(-c2ccc(F)cc2)[nH]1)Nc1cccc(O)c1 | -7 | -0.07 | -1 | 1 | -2 | 111
COc1cccc2cc(C(=O)Nc3cccc(C)n3)c(=O)oc12 | 73* | 0.03 | 35 | 25 | 58* | 253*
CN(C(=O)c1ccco1)c1nnc(C23CC4CC(CC(C4)C2)C3)s1 | 76* | nt | 1 | 5 | 61* | 89
CC(=O)N1CCc2cc(S(=O)(=O)CCC(=O)Nc3c(C)n(C)n(-c4ccccc4)c3=O)ccc21 | 17 | 0.81 | -3 | -1 | -3 | 126
c1ccc(-c2cc(N3CCCCC3)ncn2)cc1 | 56* | -1.1 | -3 | -2 | 34 | 99
CN(C)S(=O)(=O)c1ccc(C(=O)Nc2nnc(Cc3ccccc3)s2)cc1 | -17 | 0.4 | 19 | 13 | -4 | 110
COc1cc(C(=O)OCC(=O)NCc2ccco2)cc(OC)c1OC | -6 | 0.63 | -10 | -5 | -8 | 82
O=C(O)c1nn(-c2ccccc2)c(-c2ccccc2)c1C(=O)c1ccccc1 | nt | 0.6 | nt | nt | nt | nt
Cc1ccc2oc(-c3ccc(NC(=O)c4cccnc4)cc3)nc2c1 | 36 | -1.9 | 2 | 31 | -1 | 248*
SMILES | SF-1 act | Pyk2 oligo antag | ERa SRC1 inh | ERb coact inh | RORa activator | ERa coact pot
COc1cccc(-n2nnc3c(=O)n(Cc4cccc(F)c4)cnc32)c1 | -8 | -0.57 | 19 | 17 | -17 | 269*
CCC1CCCCN1C(=O)Cn1c(=O)n(CCC(=O)NCc2ccco2)c(=O)c2sccc21 (configuration not stated) | -6 | 1.1 | -7 | 6 | 2 | 107
O=C(c1cccs1)N1CCC(c2ccccc2)C1 (configuration not stated) | 30 | -0.5 | -5 | 0 | 49* | 96
CCOC(=O)C1=C(CSc2nncn2C)NC(=O)NC1c1cc(OCC)ccc1OCC (configuration not stated) | 12 | -0.2 | 15 | 7 | -9 | 111
CCCCN1C(=O)Cc2c1nc(N)c1c(N)nc(N(CCC)CCC)c(C#N)c21 | nt | -3.6* | nt | nt | nt | nt
CC1CN(S(=O)(=O)c2ccc(NC(=O)c3cc(-c4ccccc4O)n[nH]3)cc2)CC(C)O1 (configuration not stated) | -10 | -3.1* | 18 | 4 | -8 | 123
CCOC(=O)COc1c(OC)cc(Cl)cc1C1NC(=O)NC(C)=C1C(C)=O (configuration not stated) | -16 | -0.71 | 57*[fluorescence artefact?] | 60*[fluorescence artefact?] | 3 | 88
O=C(Nc1ccc(F)c(F)c1)c1ccc2c(c1)OCO2 | 66* | 0.08 | 1 | -4 | 24 | 96
COc1ccc(C(c2nnnn2Cc2ccc(F)cc2)N2CCN(c3ccccc3)CC2)cc1 (configuration not stated) | -8 | -3.4* | -9 | 1 | 2 | 93
O=c1c2c3nc4ccccc4nc3n(/N=C/c3ccco3)c2ncn1CCC1=CCCCC1 | -8 | 0.46 | 66*[fluorescence artefact?] | 40 | -12 | 85
Clc1cccc(Cl)c1Cn1cnc2c(N3CCCCCC3)ncnc21 | 4 | -3.4* | -4 | -6 | 15 | 54
O=C(CN1C(=O)c2ccccc2C1=O)Nc1ccc(-c2nc3ccccc3o2)cc1 | -2 | -0.63 | -2 | -2 | -1 | 213*
O=c1oc(/C=C/c2ccco2)nc2sc3c(c12)CCC3 | nt | 0.58 | 13 | 0 | nt | 74
CCOc1ccc(C(C)=O)cc1Cn1nc(C(=O)O)c2ccccc2c1=O | -9 | -0.73 | 18 | 31 | 0 | 252*
CCCCc1c(O)nc(SCC(=O)N2CCOCC2)[nH]c1=O | -4 | 0.09 | 2 | 1 | 0 | 104
CCOC(=O)c1c(C)[nH]c(C(=O)CSc2nnnn2-c2ccc(C)cc2)c1C | -17 | 0.13 | -2 | 0 | -9 | 123
Cc1ccc2c(COC(=O)c3n[nH]c4ccccc34)cc(=O)oc2c1 | 45 | -0.37 | 16 | 15 | 47 | 200*
Cc1ccc(C(=O)CSc2nnc(COc3cccc(C)c3)o2)cc1 | 9 | 1.7 | -3 | -5 | -6 | 142
CCn1c(SCc2nc3ccccc3s2)nnc1-c1ccccc1 | nt | 0.28 | 5 | -8 | nt | 92
C#Cc1ccc(C(=O)Nc2cc(C(N)=O)ccc2N2CCOCC2)cc1 | 0 | 0.83 | 69*[fluorescence artefact?] | 40 | -14 | 58
Cc1nn(C)c(Oc2ccc(Cl)cc2)c1C(=O)Nc1ccc(F)cc1F | nt | -0.2 | nt | nt | nt | nt
CC1Cc2cc(-c3csc(NC(=O)Cc4cccs4)n3)ccc2N1S(C)(=O)=O (configuration not stated) | 11 | -3.1* | 12 | -6 | 16 | 120
Cc1ccc(NC(=O)CN(C)c2ccc(S(=O)(=O)N3CCN(C)CC3)cn2)cc1 | -2 | 0.29 | -66 | 5 | -2 | 481*[fluorescence artefact?]
Cc1cc(C)c(S(=O)(=O)N(C)CC(=O)NC2CCCC2)c(C)c1 | 13 | -0.45 | -12 | -8 | -10 | 112
CCOc1ccc(C(=O)Nc2cc(C)c3c(=O)oc4ccccc4c3n2)cc1 | 11 | nt | 33 | 25 | -22 | 315*[fluorescence artefact?]
